Experimental findings from ChEMBL document CHEMBL4351005, “Human constitutive androstane receptor agonist DL5016: A novel sensitizer for cyclophosphamide-based chemotherapies” (Eur J Med Chem, 2019) are described below.

Data set [1] has as its target T1, Nuclear receptor subfamily 1 group I member 3 (Homo sapiens, UniProt Q14994).
T1 sequence (Q14994 whole entry): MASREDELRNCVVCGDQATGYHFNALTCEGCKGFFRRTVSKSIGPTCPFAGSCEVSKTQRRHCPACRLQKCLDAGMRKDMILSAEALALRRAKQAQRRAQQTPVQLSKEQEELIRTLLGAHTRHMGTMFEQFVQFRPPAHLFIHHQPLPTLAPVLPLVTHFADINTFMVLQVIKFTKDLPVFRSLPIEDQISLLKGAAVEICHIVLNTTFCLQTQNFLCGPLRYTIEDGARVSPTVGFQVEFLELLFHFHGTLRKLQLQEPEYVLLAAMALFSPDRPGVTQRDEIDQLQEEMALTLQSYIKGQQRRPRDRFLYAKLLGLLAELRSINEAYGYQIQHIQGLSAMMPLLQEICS
In words: Agonist activity at human constitutive androstane receptor expressed in HepG2 cells co-expressing CYP2B6 incubated for 23 hrs by One-Glo luciferase reporter gene assay. It counts as cell-based. In short, it runs like this: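 HepG2-CYP2B6-hCAR stable reporter cells, 2,500/well, attached 5 h at 37 °C/5% CO₂. Compounds in DMSO, 16 final concentrations from 6.41 pM to 92 μM (1:3 steps), with PK11195 at 0.75 μM final; final DMSO 0.46%. After 23 h, viability read by CellTiter-Fluor (ex 405/em 540 nm), then ONE-Glo luminescence (30 min, RT) in RLU.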

Data set [2] has as its target T1, Nuclear receptor subfamily 1 group I member 3. Briefly: Induction of constitutive - androstane receptor in human primary hepatocytes assessed as upregulation of CYP2B6 mRNA expression measured after 24 hrs by RT-PCR analysis. It counts as cell-based. In short, it runs like this:
(§1)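 Primary human hepatocytes (donors HL-#131 and #133), viability >90%, 0.75×10⁶ cells/well, Matrigel overlay 0.25 mg/mL. Dosed 36 h post-seeding at 0.1, 0.5 and 1 μM (vehicle 0.1% DMSO; rifampin 10 μM reference) for 24 h. RT-PCR fold over control = 2^ΔΔCt versus GAPDH; mean ± SD, three independent experiments.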

Data set [3] shares this target. In words: Induction of constitutive androstane receptor in human primary hepatocytes assessed as upregulation of CYP3A4 mRNA expression measured after 24 hrs by RT-PCR analysis. It counts as cell-based. In short, it runs like this:
as §1

The target is the same in data set [4]. In words: Induction of adenoviral enhanced yellow fluorescent protein tagged constitutive androstane receptor translocation from cytoplasm to nucleus in human primary hepatocytes at 1 uM measured after 8 hrs by DAPI staining based fluorescent microscopic analysis. In kind it is cell-based. In short, it runs like this: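 Hepatocytes (60,000/well, collagen plates) infected overnight with Ad/EYFP-hCAR (3 μL/mL), then treated 8 h at 1 μM; controls 0.1% DMSO, phenobarbital 1 mM. Cells PFA-fixed and DAPI-stained; five images per well. Translocation % = cells with ≥50% nuclear overlap with EYFP-hCAR ÷ EYFP-positive cells; mean ± SD of five images.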

A short description of data set [5]: Stability of compound. In kind it is physicochemical.
Data set [6] is described as follows: Aqueous solubility of compound measured after 6 hrs by reverse phase HPLC analysis. In kind it is physicochemical. Particulars: water; call rule not given here. In a few lines: (§2)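 6 mg solid in 1 mL water or PBS (pH 7.4), shaken 6 h at 25 °C, centrifuged, and the supernatant filtered. Filtrate quantified by C18 reverse-phase HPLC: water-acetonitrile-triethylamine 30:70:0.01, 1 mL/min, UV 312 nm. Standard curve from solutions of known concentration.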

The nature of data set [7]: Aqueous solubility of the compound in phosphate buffer at pH 7.4 measured after 6 hrs by reverse phase HPLC analysis. In kind it is physicochemical. Particulars: pH 7.4, 6 h. In short, it runs like this:
as §2

Data set [8] can be described thus: Lipophilicity, logP of compound. It counts as physicochemical. The settings on record: octanol/water.
Data set [9] has as its system SUD4. Briefly: Potentiation of cyclophospamide/doxorubicin/vincristine/prednisone induced cytotoxicity against human SUDHL4 cells co-cultured with human primary hepatocytes assessed as reduction in cell viability after 24 hrs. In kind it is functional, cell-based. In a few lines: (§3)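 Hepatocytes pretreated 24 h with 1 μM test agent or 0.1% DMSO. 0.5×10⁶ SU-DHL-4 cells then added in membrane inserts (Williams' E). Co-cultures exposed with or without CHOP (5, 100, 500 μM; time course at 100 μM), plus or minus 1 μM agent. Viability by trypan blue exclusion at 24 h or set times, as % of vehicle; three independent measurements.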

Data set [10] has as its system SUD4. Briefly: Potentiation of cyclophospamide/doxorubicin/vincristine/prednisone induced cytotoxicity against human SUDHL4 cells co-cultured with human primary hepatocytes assessed as reduction in cell viability at 1 uM. It counts as functional, cell-based. The settings on record: TDE = time-dependent effect. In a few lines: as §3
Data set [11] concerns the target T1, Nuclear receptor subfamily 1 group I member 3. Briefly: Induction of constitutive - androstane receptor in human primary hepatocytes assessed as upregulation of CYP2B6 protein expression measured after 72 hrs by Western blot analysis. It counts as cell-based. In short, it runs like this:
(§4)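 Hepatocytes from donors #131 and #133, dosed 36 h after seeding at 0.1, 0.5 and 1 μM (0.1% DMSO vehicle) for 72 h. Homogenate proteins run on 4–12% SDS-PAGE and immunoblotted: anti-CYP2B6 1:200, anti-CYP3A4 1:5000, β-actin 1:50,000 loading control. HRP secondaries, ECL detection.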

For data set [12] the target is unchanged. In words: Induction of constitutive androstane receptor in human primary hepatocytes assessed as upregulation of CYP3A4 protein expression measured after 72 hrs by Western blot analysis. It counts as cell-based. In a few lines:
as §4

Data set [13] concerns SUD4. Briefly: Antiproliferative activity against human SUDHL4 cells co-cultured with human primary hepatocytes assessed as reduction in cell viability at 1 uM after 24 hrs. It counts as cell-based. The settings on record: sud4, 24 h. In short, it runs like this:
as §3

For data set [14], the target named is T1, Nuclear receptor subfamily 1 group I member 3. Briefly: Ratio of Emax to EC50 for human constitutive androstane receptor expressed in HepG2 cells co-expressing CYP2B6.

Converted amounts (≈) assume the structure as drawn.

Molecule `c1ccc2c(c1)CC(NCc1c(-c3ccc4ccccc4c3)nc3occn13)C2` yielded an EC50 in [1] of 660 nM. In addition, the Activity result in data set [2] is “Dose-dependent effect”; in data set [3], “Active”; in [4] it was “Active”; in the data set with SUD4 [9], “Dose-dependent effect”; in the data set with SUD4 [10], “Tde”; in data set [11] it was “Dose-dependent effect”. Besides, the Activity result in [12] is recorded as “Dose-dependent effect”; with SUD4 [13], “Non-Toxic”. In addition, the Stability entry in data set [5] is “Stable”. Also, the solubility is 18 µg/mL (≈ 47.4 µM) in data set [6] and 17 µg/mL (≈ 44.8 µM) in data set [7]. In [8], this molecule gave a logP of 4.62. Also, the Ratio in data set [14] turned out to be 7.4 µM⁻¹.
